Compound activity: PubChem BioAssay, several laboratories
SENP1 FRET inh: inhibitors of human SENP1 SUMO protease catalytic domain; Q9P0U3; recombinant SENP1 catalytic domain, CyPet-SUMO1-YPet FRET cleavage; inhibition, % at 10 µM; 360,000 tested, 0.21% active;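 active = inhibition at least 30% at 10 µM, raw YFP signal under a set limit, fluorescence ratio 0.5 to 1.5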;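 note: 0% = enzyme with DMSO and 100% = no enzyme wells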
Target sequence (Q9P0U3 419-644 limits assumed): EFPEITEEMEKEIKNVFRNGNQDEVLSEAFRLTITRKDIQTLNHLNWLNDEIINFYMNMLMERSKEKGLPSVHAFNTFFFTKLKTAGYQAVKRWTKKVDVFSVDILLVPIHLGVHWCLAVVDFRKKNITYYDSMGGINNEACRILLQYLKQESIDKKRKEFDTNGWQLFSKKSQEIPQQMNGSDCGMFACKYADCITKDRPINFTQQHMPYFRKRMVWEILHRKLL
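Assay system: hSENP1 catalytic domain, recombinant. Amount: SENP1 enzyme, 20 pM final. Schedule: 50 min reaction, RT, dark. Technique: FRET, CFP and YFP emission. Control set: no-enzyme wells low, DMSO-plus-enzyme wells high control.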
SENP6 block: SENP6 protease inhibition; Q9GZR1; Recombinant SENP6 catalytic domain, aminoluciferin luminescence; inhibition, % at 10 µM; 330,000 tested, 1.8% active; AID 2599;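 active = inhibition above about 50% at the single tested dose, limit read from the data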;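 note: plate controls were DMSO wells with enzyme for no effect and DMSO wells lacking enzyme for full effect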
SENP7 inh: blocks the human protease SENP7; 330,000 tested, 1.5% active; Q9BQF6; inhibition, % at 5 µM; recombinant SENP7, Z-RLRGG-aminoluciferin luminescence, 40 min;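 active = inhibition above about 50% at the single test dose, limit read from the data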;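 note: plate controls were DMSO with enzyme for no effect and no enzyme buffer wells for full effect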
SENP8 block-1: inhibitors of human SENP8 protease | Q96LD8 | purified SENP8, Z-RLRGG-aminoluciferin cleavage, luminescence | inhibition, % at 10 µM | 330,000 tested, 1.2% active; in the data active = inhibition above about 50%
Target sequence (Q96LD8 whole entry, looked up): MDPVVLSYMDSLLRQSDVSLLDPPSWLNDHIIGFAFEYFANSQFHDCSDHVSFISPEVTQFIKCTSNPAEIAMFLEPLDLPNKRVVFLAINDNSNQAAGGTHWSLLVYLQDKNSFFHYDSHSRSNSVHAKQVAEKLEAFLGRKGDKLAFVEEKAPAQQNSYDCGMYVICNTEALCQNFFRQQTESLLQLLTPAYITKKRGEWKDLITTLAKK
SENP8 block-2: blocks human SENP8 cleavage of Nedd8 substrate. recombinant SENP8, Nedd8 substrate fluorescence. 360,000 tested, 0.64% active. Q96LD8. AID 602440. inhibition, % at 20 µM; in the data active = inhibition mostly above about 40%, no sharp cut-off; inactive = mostly below about 27%
HSP90 refold inh: HSP90 refolding inhibition in rabbit reticulocyte lysate; luciferase refolding luminescence, 3 h; inhibition, % at 5.6 µM; 290,000 tested, 0.91% active;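 active = inhibition above the screen-wide mean plus 3 SD, computed separately per campaign, cut at about 16% in these data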;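 note: 0% = DMSO wells and 100% = 60 µM geldanamycin wells; inhibitors lower the luminescence because luciferase stays unfolded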
HSP90 inh confirm: HSP90 inhibition, confirmation assay; shares compounds with HSP90 refold inh; rabbit reticulocyte lysate, luciferase refolding luminescence, 3 h; inhibition, % at 5.9 µM; 2,300 tested, 64% active; in the data active = inhibition above about 18%;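 note: 0% = vehicle wells and 100% = reference inhibitor wells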
FLuc counter: firefly luciferase inhibition, HSP90 counter-screen. shares compounds with HSP90 refold inh. purified native firefly luciferase, luminescence. inhibition, % at 5.9 µM. 2,300 tested, 48% active. AID 1847;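 active = inhibition above the mean inhibition of all tested sample wells plus 3 SD, cut at about 10% in these data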;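 note: 0% = DMSO with luciferase and 100% = wells lacking luciferase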
Active calls of the source: *; i = inactive; · = not tested or not shown. Compounds with a hit are over-represented: about 2.9% of the library has one in this group of screens.

SMILES	SENP1 FRET inh	SENP6 block	SENP7 inh	SENP8 block-1	SENP8 block-2	HSP90 refold inh	HSP90 inh confirm	FLuc counter
CC1=C(C(=O)OCC(C)C)C(c2ccsc2)NC(=O)N1 (centres undefined)	1	-3	-4	7	3	24*	2	-5
COc1ccccc1C(=O)NC(=S)N1CCCc2ccccc21	-47	-6	6	-3	-116	18*	20*	13*
C(=N\Nc1ccccn1)/c1c[nH]c2ccccc12	-3	18	-8	6	-148	0	·	·
Oc1cc(O)cc(-c2cc3ccc(O)cc3o2)c1	-1	48	25	53*	-255	·	·	·
NC(=S)c1cc2ccc(O)cc2oc1=O	10	·	·	·	-416	1	·	·
Cc1ccc(S(=O)(=O)N(C)C)cc1NC(=O)C(C)OC(=O)C1CCC1 (centres undefined)	3	-17	-2	-3	5	·	·	·
O=[N+]([O-])c1ccc2nc(/C=C/c3ccc(Cl)cc3)[nH]c2c1	2	-2	8	0	-162	28*	6	1
O=C(O)c1ccc(S(=O)(=O)/N=C2\C=C(Nc3ccccc3F)C(=O)c3ccccc32)cc1	1	98*	65*	96*	88*	92*	94*	-15
CCC(=O)Nc1ccccc1C(=O)OCC(=O)c1ccccc1	3	0	-8	-11	6	52*	66*	-30
CNC1=C(N(C(C)=O)c2ccc(Br)cc2)C(=O)c2ccccc2C1=O	1	·	·	·	84*	63*	12	-7
CC(=O)Nc1nc(-c2ccc(Cl)cc2)ns1	-11	55*	13	35	-7	-9	·	·
c1ccc(-n2cnc3cc(NCc4cccs4)ccc32)cc1	-15	16	-2	-13	-254	51*	63*	61*
Cc1ccccc1NC(=O)CC(=O)Nc1ccccc1C	0	-21	2	-4	12	6	·	·
CC1Cc2cc(/C(O)=C3/C(=O)C(=O)N(Cc4ccco4)C3c3cccs3)ccc2O1 (centres undefined)	2	14	15	5	-33	36*	1	1
CCCN(C(=O)c1cccc(S(=O)(=O)N2CCN(C)CC2)c1)c1c(N)n(Cc2ccccc2)c(=O)[nH]c1=O	-7	-23	-1	-6	-23	·	·	·
O=C(Nc1ccc(Oc2ccccc2)cc1)C1CC1	2	0	0	2	8	-4	·	·
Cc1ccccc1S(=O)(=O)Oc1ccc2ccc(O)cc2c1	1	43	1	9	0	2	·	·
CC(C)(C)NC(=O)CSc1ncccc1-c1nc2ccccc2[nH]1	-2	-16	5	4	-278	0	·	·
COc1ccc(C(=O)Nc2nnc(SCC(=O)NC3CC3)s2)cc1	2	-3	30	12	-8	23*	29*	16*
Cc1ccc(C(=O)N2[C@@H]3CN(C)C(=O)[C@@]2(Cc2ccccc2)[C@H]2C(=O)N(Cc4ccccc4)C(=O)[C@@H]32)cc1	-10	·	·	·	-3	·	·	·
Cc1ccc(NCC(=O)c2ccc(C)cc2)cc1	1	4	2	1	19	22*	5	-12
O=C(Cc1ccccc1)Nc1ccc(NC(=O)c2ccco2)cc1Cl	2	-30	6	4	1	9	·	·
O=C(COc1ccc(CO)cc1Cl)Nc1ccc(F)cc1	3	-40	13	-11	26	37*	39*	36*
CC(C)Cc1nnc(NC(=O)c2ccc(N3CCCC3=O)cc2)s1	0	-6	2	-2	-85	·	·	·
Nc1ccc2oc(-c3cc(Br)ccc3Cl)nc2c1	-23	11	8	-1	-100	5	·	·
CCOc1ccc(NC(=O)Nc2nnc(CC)s2)cc1	-2	-17	-17	-10	27	18*	-2	-9
